In ChEMBL document CHEMBL4052595, “Application of Residual Dipolar Couplings and Selective Quantitative NOE to Establish the Structures of Tetranortriterpenoids from Xylocarpus rumphii” (J Nat Prod, 2017):
Activity calls are given as the source filed them.

Columns and labels:
Type in all cases: functional, cell-based
[1] = test system: SF-539; experiment: Growth inhibition of human SF539 cells at 10^-5 M incubated for 48 hrs by sulforhodamine B assay
Summary of the method: (§1)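 Run in the NCI59 one-dose cell-line screen, with each compound tested at a single concentration of 1 × 10−5 M.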

[2] = test system: RPMI-8226; experiment: Growth inhibition of human RPMI8226 cells at 10^-5 M incubated for 48 hrs by sulforhodamine B assay; summary of the method: as §1
[3] = test system: KM12; experiment: Growth inhibition of human KM12 cells at 10^-5 M incubated for 48 hrs by sulforhodamine B assay; summary of the method: as §1
[4] = test system: SR; experiment: Growth inhibition of human SR cells at 10^-5 M incubated for 48 hrs by sulforhodamine B assay; summary of the method: as §1
[5] = test system: U-251; experiment: Growth inhibition of human U251 cells at 10^-5 M incubated for 48 hrs by sulforhodamine B assay
Summary of the method: (§2)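 Tested at a single concentration of 1 × 10−5 M as part of the NCI59 cell-line one-dose screen.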

[6] = test system: PC-3; experiment: Growth inhibition of human PC3 cells at 10^-5 M incubated for 48 hrs by sulforhodamine B assay; summary of the method: as §1
[7] = test system: HCC 2998; experiment: Growth inhibition of human HCC2998 cells at 10^-5 M incubated for 48 hrs by sulforhodamine B assay; summary of the method: as §1
[8] = test system: SNB-19; experiment: Growth inhibition of human SNB19 cells at 10^-5 M incubated for 48 hrs by sulforhodamine B assay; summary of the method: as §1
[9] = test system: NCI-H226; experiment: Growth inhibition of human NCI-H226 cells at 10^-5 M incubated for 48 hrs by sulforhodamine B assay; summary of the method: as §1
[10] = test system: CCRF-CEM; experiment: Growth inhibition of human CCRF-CEM cells at 10^-5 M incubated for 48 hrs by sulforhodamine B assay; summary of the method: as §1
[11] = test system: SF-295; experiment: Growth inhibition of human SF295 cells at 10^-5 M incubated for 48 hrs by sulforhodamine B assay; summary of the method: as §1
[12] = test system: 786-0; experiment: Growth inhibition of human 786-0 cells at 10^-5 M incubated for 48 hrs by sulforhodamine B assay; summary of the method: as §1
[13] = test system: MDA-MB-435; experiment: Growth inhibition of human MDA-MB-435 cells at 10^-5 M incubated for 48 hrs by sulforhodamine B assay; summary of the method: as §1
[14] = test system: OVCAR-5; experiment: Growth inhibition of human OVCAR5 cells at 10^-5 M incubated for 48 hrs by sulforhodamine B assay; summary of the method: as §1
[15] = test system: DU-145; experiment: Growth inhibition of human DU145 cells at 10^-5 M incubated for 48 hrs by sulforhodamine B assay; summary of the method: as §1
[16] = test system: EKVX; experiment: Growth inhibition of human EKVX cells at 10^-5 M incubated for 48 hrs by sulforhodamine B assay; summary of the method: as §1
[17] = test system: NCI-H322M; experiment: Growth inhibition of human NCI-H322M cells at 10^-5 M incubated for 48 hrs by sulforhodamine B assay; summary of the method: as §1
[18] = test system: OVCAR-4; experiment: Growth inhibition of human OVCAR4 cells at 10^-5 M incubated for 48 hrs by sulforhodamine B assay; summary of the method: as §1
[19] = test system: BT-549; experiment: Growth inhibition of human BT549 cells at 10^-5 M incubated for 48 hrs by sulforhodamine B assay; summary of the method: as §1
[20] = test system: A498; experiment: Growth inhibition of human A498 cells at 10^-5 M incubated for 48 hrs by sulforhodamine B assay; summary of the method: as §1
[21] = test system: TK-10; experiment: Growth inhibition of human TK10 cells at 10^-5 M incubated for 48 hrs by sulforhodamine B assay; summary of the method: as §2
[22] = test system: SF-268; experiment: Growth inhibition of human SF268 cells at 10^-5 M incubated for 48 hrs by sulforhodamine B assay; summary of the method: as §1
[23] = test system: SN12C; experiment: Growth inhibition of human SN12C cells at 10^-5 M incubated for 48 hrs by sulforhodamine B assay; summary of the method: as §1
[24] = test system: UACC-257; experiment: Growth inhibition of human UACC257 cells at 10^-5 M incubated for 48 hrs by sulforhodamine B assay; summary of the method: as §2
[25] = test system: RXF 393; experiment: Growth inhibition of human RXF393 cells at 10^-5 M incubated for 48 hrs by sulforhodamine B assay; summary of the method: as §1
[26] = test system: SK-MEL-2; experiment: Growth inhibition of human SK-MEL-2 cells at 10^-5 M incubated for 48 hrs by sulforhodamine B assay; summary of the method: as §1
[27] = test system: T47D; experiment: Growth inhibition of human T47D cells at 10^-5 M incubated for 48 hrs by sulforhodamine B assay; summary of the method: as §2
[28] = test system: CAKI-1; experiment: Growth inhibition of human Caki1 cells at 10^-5 M incubated for 48 hrs by sulforhodamine B assay; summary of the method: as §1
[29] = test system: HOP-92; experiment: Growth inhibition of human HOP92 cells at 10^-5 M incubated for 48 hrs by sulforhodamine B assay; summary of the method: as §1
[30] = test system: K562; experiment: Growth inhibition of human K562 cells at 10^-5 M incubated for 48 hrs by sulforhodamine B assay; summary of the method: as §1
[31] = test system: HCT-116; experiment: Growth inhibition of human HCT116 cells at 10^-5 M incubated for 48 hrs by sulforhodamine B assay; summary of the method: as §1
[32] = test system: M14; experiment: Growth inhibition of human M14 cells at 10^-5 M incubated for 48 hrs by sulforhodamine B assay; summary of the method: as §1
[33] = test system: MCF7; experiment: Growth inhibition of human MCF7 cells at 10^-5 M incubated for 48 hrs by sulforhodamine B assay; summary of the method: as §1
[34] = test system: COLO 205; experiment: Growth inhibition of human COLO205 cells at 10^-5 M incubated for 48 hrs by sulforhodamine B assay; summary of the method: as §1
[35] = test system: UACC-62; experiment: Growth inhibition of human UACC62 cells at 10^-5 M incubated for 48 hrs by sulforhodamine B assay; summary of the method: as §2
[36] = test system: SK-MEL-28; experiment: Growth inhibition of human SK-MEL-28 cells at 10^-5 M incubated for 48 hrs by sulforhodamine B assay; summary of the method: as §1
[37] = test system: LOX IMVI; experiment: Growth inhibition of human LOXIMVI cells at 10^-5 M incubated for 48 hrs by sulforhodamine B assay; summary of the method: as §1
[38] = test system: SNB-75; experiment: Growth inhibition of human SNB75 cells at 10^-5 M incubated for 48 hrs by sulforhodamine B assay; summary of the method: as §1
[39] = test system: OVCAR-8; experiment: Growth inhibition of human OVCAR8 cells at 10^-5 M incubated for 48 hrs by sulforhodamine B assay; summary of the method: as §1
[40] = test system: UO-31; experiment: Growth inhibition of human UO31 cells at 10^-5 M incubated for 48 hrs by sulforhodamine B assay; summary of the method: as §2
[41] = test system: HT-29; experiment: Growth inhibition of human HT-29 cells at 10^-5 M incubated for 48 hrs by sulforhodamine B assay; summary of the method: as §1
[42] = test system: OVCAR-3; experiment: Growth inhibition of human OVCAR3 cells at 10^-5 M incubated for 48 hrs by sulforhodamine B assay; summary of the method: as §1
[43] = test system: NCI-H460; experiment: Growth inhibition of human NCI-H460 cells at 10^-5 M incubated for 48 hrs by sulforhodamine B assay; summary of the method: as §1
[44] = test system: HCT-15; experiment: Growth inhibition of human HCT15 cells at 10^-5 M incubated for 48 hrs by sulforhodamine B assay; summary of the method: as §1
[45] = test system: NCI-H23; experiment: Growth inhibition of human NCI-H23 cells at 10^-5 M incubated for 48 hrs by sulforhodamine B assay; summary of the method: as §1
[46] = test system: SK-MEL-5; experiment: Growth inhibition of human SK-MEL-5 cells at 10^-5 M incubated for 48 hrs by sulforhodamine B assay; summary of the method: as §1
[47] = test system: MOLT-4; experiment: Growth inhibition of human MOLT4 cells at 10^-5 M incubated for 48 hrs by sulforhodamine B assay; summary of the method: as §1
[48] = test system: Hs-578T; experiment: Growth inhibition of human Hs 578T cells at 10^-5 M incubated for 48 hrs by sulforhodamine B assay; summary of the method: as §1
[49] = test system: A549; experiment: Growth inhibition of human A549/ATCC cells at 10^-5 M incubated for 48 hrs by sulforhodamine B assay; summary of the method: as §1
[50] = test system: ACHN; experiment: Growth inhibition of human ACHN cells at 10^-5 M incubated for 48 hrs by sulforhodamine B assay; summary of the method: as §1
[51] = test system: NCI-H522; experiment: Growth inhibition of human NCI-H522 cells at 10^-5 M incubated for 48 hrs by sulforhodamine B assay; summary of the method: as §1
[52] = test system: MDA-MB-231; experiment: Growth inhibition of human MDA-MB-231 cells at 10^-5 M incubated for 48 hrs by sulforhodamine B assay; summary of the method: as §1
[53] = test system: SW-620; experiment: Growth inhibition of human SW620 cells at 10^-5 M incubated for 48 hrs by sulforhodamine B assay; summary of the method: as §2
[54] = test system: IGROV-1; experiment: Growth inhibition of human IGROV1 cells at 10^-5 M incubated for 48 hrs by sulforhodamine B assay; summary of the method: as §1
[55] = test system: HOP-62; experiment: Growth inhibition of human HOP62 cells at 10^-5 M incubated for 48 hrs by sulforhodamine B assay; summary of the method: as §1
[56] = test system: HL-60(TB); experiment: Growth inhibition of human HL-60(TB) cells at 10^-5 M incubated for 48 hrs by sulforhodamine B assay
Summary of the method: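 Run in the NCI59 cell-line one-dose screen, with each compound tested at a single concentration of 1 × 10−5 M.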

[57] = test system: NCI/ADR-RES; experiment: Growth inhibition of human NCI/ADR-RES cells at 10^-5 M incubated for 48 hrs by sulforhodamine B assay; summary of the method: as §1
[58] = test system: SK-OV-3; experiment: Growth inhibition of human SKOV3 cells at 10^-5 M incubated for 48 hrs by sulforhodamine B assay; summary of the method: as §1

Measured: growth inhibition (GI)

COC(=O)C[C@H]1C(C)(C)[C@H](OC(=O)C(C)C)[C@@H]2[C@@H](OC(=O)C(C)C)[C@@]34O[C@]2(O)[C@]1(C)[C@H]3CC[C@]1(C)[C@H]4CC(=O)O[C@H]1c1ccoc1
inactive: all assays above
